This is an account of results in ChEMBL document CHEMBL1287742, “Synthetic pseudopterosin analogues: A novel class of antiinflammatory drug candidates” (2010).

For test [1], the system named is Mus musculus. The test is described as follows: Antiinflammatory activity in mouse assessed as effective dose per ear for inhibition of PMA-induced ear edema. Format: functional. The method, boiled down: (§1)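 Mouse ear edema: test compound applied topically in acetone to the inside pinna of the left ear together with PMA (2 µg/ear), under brief halothane anesthesia. Right ears received acetone only. Five mice per group. After 3 h 20 min the mice were euthanized and a 6 mm central ear biopsy was weighed. Edema was taken as the left-minus-right weight difference, expressed as % inhibition versus the PMA-only control group.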

The test system of test [2] is Mus musculus. The test can be described thus: Antiinflammatory activity in mouse assessed as inhibition of PMA-induced ear edema at 25 ug/ear administered topically as single dose after PMA challenge and measured after 3 hrs and 20 mins. The conditions noted are these: in the assay text read “simultaneously with PMA” for “after PMA challenge”. Format: functional. The method, boiled down: as §1

Several values for one entry are separate records, joined by “and”; a condition that tells them apart may be missing. Equal entries are not always repeated. Activity calls are given as the source filed them. The calls are words filed in the database; no cut-off is given here.

For `CC(C)=C[C@H]1C[C@H](C)[C@H]2CC[C@H](C)c3c(O[C@@H]4OC[C@@H](O)[C@H](O)[C@H]4O)c(O)c(C)c1c32` [PSEUDOPTEROSIN A], the ED50 in the test on Mus musculus [1] was 12 µg. The “inhibition (INH)” value with Mus musculus [2] is 70%.
As to `C[C@@H]1O[C@@H](Oc2cc3c4c(c2O)CCCC4CCC3)[C@@H](O)[C@H](O)[C@@H]1O` (some centres not stated), the “inhibition (INH)” value in the test with Mus musculus [2] is 34%.
Consider `Oc1cc2c3c(c1OC1OC[C@@H](O)[C@H](O)[C@H]1O)CCCC3CCC2` (some centres not stated), for which the “inhibition (INH)” value with Mus musculus [2] is given as 37%.
Take `C[C@@H]1O[C@@H](Oc2c(O)c(C(F)(F)F)c3c4c2CCCC4CCC3)[C@@H](O)[C@H](O)[C@@H]1O` (some centres not stated): in the test with Mus musculus [2], the “inhibition (INH)” value is 45% and 53%.
With `Oc1c(OC2OC[C@@H](O)[C@H](O)[C@H]2O)cc2c3c1CCCC3CCC2` (some centres not stated), the “inhibition (INH)” value in the test with Mus musculus [2] is reported as 44%.
As for `C[C@@H]1O[C@@H](Oc2cc3c4c(c2O)[C@@H](C)CC[C@@H]4CCC3)[C@@H](O)[C@H](O)[C@@H]1O` (relative stereo), the “inhibition (INH)” value in the test on Mus musculus [2] is 58%.
Turning to `C[C@@H]1CC[C@@H]2CCCc3cc(O[C@@H]4O[C@@H](C)[C@@H](O)[C@@H](O)[C@@H]4O)c(O)c1c32` (relative stereo), the “inhibition (INH)” value in the test with Mus musculus [2] is recorded as 50%.
Still for that read-out and setting: then `C[C@@H]1OC(Oc2c(O)cc3c4c2CCCC4CCC3)[C@@H](O)[C@H](O)[C@@H]1O` (some centres not stated), with 24%; and `Cc1c(O)c(O[C@@H]2O[C@@H](C)[C@@H](O)[C@@H](O)[C@@H]2O)c2c3c1CCCC3CCC2` (some centres not stated), with 49%.
As for `C[C@@H]1O[C@@H](Oc2cc3c4c(c2O)C(=O)CCC4CCC3)[C@@H](O)[C@H](O)[C@@H]1O` (some centres not stated), the inhibition entry in the test with Mus musculus [2] is “inactive”.
Consider `C[C@@H]1O[C@@H](Oc2cc3c4c(c2O)C(C)(C)CCC4CCC3)[C@@H](O)[C@H](O)[C@@H]1O` (some centres not stated), for which the “inhibition (INH)” value in the test on Mus musculus [2] is on record as 38%.
